Results: ChEMBL document CHEMBL5375970, “Discovery of Potent and Selective WDR5 Proteolysis Targeting Chimeras as Potential Therapeutics for Pancreatic Cancer” (J Med Chem, 2023)
The source made the active and inactive calls.

Legend:
[1] = target: T1, von Hippel-Lindau disease tumor suppressor/WD repeat-containing protein 5 (Homo sapiens, UniProt P61964+P40337); assay: PROTAC activity at VHL/WDR5 in human MIA PaCa-2 cells assessed as hook effect upto 50 uM incubated for 18 hrs by Western blotting analysis; assay type: cell-based
Method in brief: (§1)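 Five PDAC lines (MIA PaCa-2 in DMEM; BxPC-3, HPAF-II, Panc10.05 and PANC-1 in RPMI 1640; all with 10% FBS) given DMSO or compound over a concentration range up to 50 μM for 18 h. Lysates immunoblotted for WDR5 against tubulin. For MIA PaCa-2, DC50 and Dmax were fitted from 4 independent experiments.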

[2] = target: T1, von Hippel-Lindau disease tumor suppressor/WD repeat-containing protein 5; assay: PROTAC activity at VHL/WDR5 in human MIA PaCa-2 cells assessed as degradation of WDR5 protein at 0.1 uM incubated for 2 hrs by Western blotting analysis; assay type: cell-based
Method in brief: (§2)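 Time course: MIA PaCa-2 cells given DMSO or 0.1 μM compound and harvested at the indicated times. Lysates immunoblotted for WDR5, with tubulin as loading control. Representative of at least two independent experiments.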

[3] = target: T1, von Hippel-Lindau disease tumor suppressor/WD repeat-containing protein 5; assay: PROTAC activity at VHL/WDR5 in human MIA PaCa-2 cells assessed as degradation of WDR5 protein at 0.1 uM by Western blotting analysis; assay type: cell-based; details: TDE = time-dependent effect; method in brief: as §2
PANC-1 = assay: Growth inhibition of human PANC-1 cells incubated for 6 days by MTS assay; assay type: functional; details: PANC-1, 144 h, time 6 day
Method in brief: (§3)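 MTS read-out. PDAC cells seeded at 500 or 1000 per well and exposed to a compound concentration series for 6 days, with medium plus fresh compound replaced every 2 days. MTS incubated 0.5–2 h, absorbance read at 490 nm. Growth normalized to DMSO. Three independent experiments, mean ± SEM; GI50 by nonlinear regression.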

[4] = target: T1, von Hippel-Lindau disease tumor suppressor/WD repeat-containing protein 5; assay: PROTAC activity at VHL/WDR5 in human MIA PaCa-2 cells assessed as degradation of WDR5 protein at 0.5 uM incubated for 4 hrs in presence of carfilzomib by Western blotting analysis; assay type: cell-based
Method in brief: (§4)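 Rescue: MIA PaCa-2 cells pretreated for 2 h with 0.4 μM carfilzomib or with OICR-9429 at several concentrations, then given DMSO or 0.5 μM compound for a further 4 h. WDR5 immunoblotted against tubulin. Representative of at least two experiments.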

[5] = target: T1, von Hippel-Lindau disease tumor suppressor/WD repeat-containing protein 5; assay: PROTAC activity at VHL/WDR5 in human Panc1005 cells assessed as hook effect upto 50 uM incubated for 18 hrs by Western blotting analysis; assay type: cell-based; method in brief: as §1
[6] = target: T1, von Hippel-Lindau disease tumor suppressor/WD repeat-containing protein 5; assay: PROTAC activity at VHL/WDR5 in human HPAF-II cells assessed as degradation of WDR5 protein incubated for 18 hrs by Western blotting analysis; assay type: cell-based; method in brief: as §1
[7] = Toxicity in Swiss albino mouse assessed as clinical signs of toxicity at 75 mg/kg,ip observed after 0.5 to 12 hrs; assay type: organism-based; details: in vivo, time 0.5-12 hrs
Method in brief: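 Six male Swiss albino mice were given one intraperitoneal dose of a solution formulation at 75 mg/kg and observed for clinical signs during the 12 h PK sampling period (0.5–12 h).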

[8] = target: T1, von Hippel-Lindau disease tumor suppressor/WD repeat-containing protein 5; assay: PROTAC activity at VHL/WDR5 in human MIA PaCa-2 cells assessed as decrease in WDR5 protein by measuring degradation concentration incubated for 18 hrs by Western blotting analysis; assay type: cell-based
Method in brief: (§5)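 MIA PaCa-2 cells were grown in DMEM with 10% FBS and treated with a concentration series for 18 h. Total lysates were Western blotted for WDR5 against a tubulin loading control using fluorescent secondary antibodies. DC50 and Dmax were fitted from 4 independent experiments.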

[9] = target: T1, von Hippel-Lindau disease tumor suppressor/WD repeat-containing protein 5; assay: PROTAC activity at VHL/WDR5 in human Panc1005 cells assessed as degradation of WDR5 protein incubated for 18 hrs by Western blotting analysis; assay type: cell-based; method in brief: as §1
[10] = target: T1, von Hippel-Lindau disease tumor suppressor/WD repeat-containing protein 5; assay: PROTAC activity at VHL/WDR5 in human BXPC-3 cells assessed as hook effect upto 50 uM incubated for 18 hrs by Western blotting analysis; assay type: cell-based; method in brief: as §1
[11] = Drug distribution in Swiss albino mouse plasma at 75 mg/kg,ip administration measured for 12 hrs by LC-MS/MS analysis; assay type: ADME, organism-based
Method in brief: (§6)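 Six male Swiss albino mice were each given one intraperitoneal dose of a solution formulation at 75 mg/kg. […] Plasma was quantified by LC–MS/MS (LLOQ 5.03 ng/mL), values are means of three mice per time point, and PK was derived by nonlinear regression.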

[12] = target: T1, von Hippel-Lindau disease tumor suppressor/WD repeat-containing protein 5; assay: PROTAC activity at VHL/WDR5 in human BXPC-3 cells assessed as degradation of WDR5 protein incubated for 18 hrs by Western blotting analysis; assay type: cell-based; method in brief: as §1
[13] = target: T1, von Hippel-Lindau disease tumor suppressor/WD repeat-containing protein 5; assay: PROTAC activity at VHL/WDR5 in human MIA PaCa-2 cells assessed as maximal degradation of WDR5 protein at 0.1 uM incubated for 24 hrs by Western blotting analysis; assay type: cell-based; method in brief: as §2
[14] = target: T1, von Hippel-Lindau disease tumor suppressor/WD repeat-containing protein 5; assay: PROTAC activity at VHL/WDR5 in human PANC-1 cells assessed as degradation of WDR5 protein incubated for 18 hrs by Western blotting analysis; assay type: cell-based; method in brief: as §1
[15] = Binding affinity to His-tagged VCB/full-length N-terminal His-tagged WDR5 (unknown origin) expressed in Escherichia coli BL21 (DE3) cells assessed as dissociation constant by isothermal titration calorimetry; set-up: species or system Homo sapiens
Method in brief: (§7)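 Inverse ITC was run with His-tagged VCB (pVHL54–213 co-expressed with EloB1–104 and EloC1–112) and E. coli BL21(DE3)-expressed WDR5, both purified by HisTrap and Superdex 200 gel filtration. Titrations were VCB into ligand, VCB into the ligand–WDR5 complex, and WDR5 into ligand. Three independent replicates were done, reported as mean ± SD, and the first injection was excluded from fitting.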

[16] = Drug distribution in Swiss albino mouse plasma at 75 mg/kg,ip administration measured for 4 hrs by LC-MS/MS analysis; assay type: ADME, organism-based; method in brief: as §6
[17] = target: WD repeat-containing protein 5 (Homo sapiens, UniProt P61964); assay: Binding affinity to full-length N-terminal His-tagged WDR5 (unknown origin) expressed in Escherichia coli BL21 (DE3) cells assessed as dissociation constant by isothermal titration calorimetry; method in brief: as §7
[18] = target: T1, von Hippel-Lindau disease tumor suppressor/WD repeat-containing protein 5; assay: PROTAC activity at VHL/WDR5 in human MIA PaCa-2 cells assessed as degradation of WDR5 protein at 1.5 uM incubated for 2 hrs by TMT-labeled mass spectrometry based quantitative proteomics assay; assay type: cell-based
Method in brief: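 TMT proteomics: MIA PaCa-2 cells given DMSO or 1.5 μM compound (2 h in the figure legend, 2.5 h in the methods). Cells lysed in 8 M urea pH 8.0, reduced with DTT, alkylated with iodoacetamide, then digested with LysC/trypsin overnight at 37 °C. Peptides TMT10plex-labelled and analyzed by MS. Cutoffs P < 0.01 and log2 fold change > 0.5, three biological replicates.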

[19] = target: T1, von Hippel-Lindau disease tumor suppressor/WD repeat-containing protein 5; assay: PROTAC activity at VHL/WDR5 in human PANC-1 cells assessed as hook effect upto 50 uM incubated for 18 hrs by Western blotting analysis; assay type: cell-based; method in brief: as §1
[20] = target: T1, von Hippel-Lindau disease tumor suppressor/WD repeat-containing protein 5; assay: PROTAC activity at VHL/WDR5 in human MIA PaCa-2 cells assessed as degradation of WDR5 protein at 1.5 uM incubated for 2 hrs by Western blotting analysis; assay type: cell-based
Method in brief: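 MIA PaCa-2 cells given DMSO or 1.5 μM compound for 2 h. Lysates prepared for proteomics were checked by WDR5 immunoblot.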

HPAF-II = assay: Growth inhibition of human HPAF-II cells incubated for 6 days by MTS assay; assay type: functional; details: 144 h, time 6 day; method in brief: as §3
[21] = target: T1, von Hippel-Lindau disease tumor suppressor/WD repeat-containing protein 5; assay: PROTAC activity at VHL/WDR5 in human MIA PaCa-2 cells assessed as degradation of WDR5 protein incubated for 18 hrs by Western blotting analysis; assay type: cell-based; method in brief: as §1
[22] = target: T1, von Hippel-Lindau disease tumor suppressor/WD repeat-containing protein 5; assay: PROTAC activity at VHL/WDR5 in human HPAF-II cells assessed as hook effect upto 50 uM incubated for 18 hrs by Western blotting analysis; assay type: cell-based; method in brief: as §1
[23] = AUC (0 to last) in Swiss albino mouse at 75 mg/kg,ip administration measured for 0.5 to 12 hrs by LC-MS/MS analysis; assay type: ADME, organism-based; set-up: time upper 12 hrs, dose 75 mg/kg, time lower 0.5 hrs, route ip; details: in vivo; method in brief: as §6
Panc1005 = assay: Growth inhibition of human Panc1005 cells incubated for 6 days by MTS assay; assay type: functional; details: Panc1005, 144 h, time 6 day; method in brief: as §3
[24] = Cmax in Swiss albino mouse at 75 mg/kg,ip administration measured for 0.5 hrs by LC-MS/MS analysis; assay type: ADME, organism-based; set-up: time 0.5 hrs, dose 75 mg/kg, route ip; details: in vivo; method in brief: as §6
[25] = target: T1, von Hippel-Lindau disease tumor suppressor/WD repeat-containing protein 5; assay: PROTAC activity at VHL/WDR5 in human MIA PaCa-2 cells assessed as degradation of WDR5 protein at 0.5 uM incubated for 4 hrs in presence of OICR-9429 by Western blotting analysis; assay type: cell-based; method in brief: as §4
MIA PaCa-2 = assay: Growth inhibition of human MIA PaCa-2 cells incubated for 6 days by MTS assay; assay type: functional; details: MIA PaCa-2, 144 h, time 6 day; method in brief: as §3
BXPC-3 = assay: Growth inhibition of human BXPC-3 cells incubated for 6 days by MTS assay; assay type: functional; details: BXPC-3, 144 h, time 6 day; method in brief: as §3
[26] = target: T1, von Hippel-Lindau disease tumor suppressor/WD repeat-containing protein 5; assay: PROTAC activity at VHL/WDR5 in human MIA PaCa-2 cells assessed as maximal degradation of WDR5 protein incubated for 18 hrs by Western blotting analysis relative to control; assay type: cell-based; method in brief: as §5

For `Cc1ncsc1-c1ccc(CNC(=O)[C@@H]2C[C@@H](O)CN2C(=O)[C@@H](NC(=O)CNC(=O)c2ccc(F)c(-c3ccc(N4C[C@@H](C)N(C)[C@@H](C)C4)c(NC(=O)c4c[nH]c(=O)cc4C(F)(F)F)c3)c2)C(C)(C)C)cc1`, the Activity [1] was “inactive”, the Activity [2] was “Active” and the Activity [3] was “Tde”. The GI50 (PANC-1) was 32.7 µM, the Activity [4] was “inactive” and the Activity [5] was “inactive”. The Activity [6] was “Dose-Dependent Effect”, the Activity [7] was “Non-Toxic” and the DC50 [8] was 0.092 µM. The Activity [9] was “Dose-Dependent Effect”, the Activity [10] was “inactive” and the concentration at 12 h [11] was over 100 nM. For the same molecule, the Activity [12] was “Dose-Dependent Effect”, the Activity [13] was “Active” and the Activity [14] was “Dose-Dependent Effect”. It also gave a Kd [15] of 0.232 µM, a concentration at 4 h [16] of 1000 nM and a Kd [17] of 0.122 µM. The Activity [18] was “Active”, the Activity [19] was “inactive” and the Activity [20] was “Active”. The GI50 (HPAF-II) was 9.2 µM, the Activity [21] was “Dose-Dependent Effect” and the Activity [22] was “inactive”. For the same molecule, the AUC(0-t) [23] was 7300 ng·h/mL, the GI50 (Panc1005) was 14.3 µM and the Cmax [24] was 5000 nM. The Activity [25] was “Active”, the GI50 (MIA PaCa-2) was 5.7 µM and the GI50 (BXPC-3) was 4 µM. For the same molecule, the Emax [26] was 73%.
